Laboratory results published in ChEMBL document CHEMBL1629545, “A morpholino oligomer targeting highly conserved internal ribosome entry site sequence is able to inhibit multiple species of picornavirus” (Antimicrob Agents Chemother, 2008).
Active and inactive are the calls of the source. The rule behind the calls is not given here.

What was measured:
HeLa [1] = test: Cytotoxicity against human HeLa cells 10 uM after 24 hrs by MTS assay; assay type: cell-based
How it was run: (§1)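 HeLa cells at ~80% confluence, uninfected, exposed to 1–100 μM PPMO or water (mock) in serum-free DMEM-F-12 (1:1) for 24 h. MTS reagent was added for 4 h and absorbance read at 492 nm. Viability was expressed as percent of water-treated cells (set to 100%), averaged over 12 wells.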

HeLa [2] = test: Cytotoxicity against human HeLa cells at 10 uM by MTS assay; assay type: cell-based; how it was run: as §1
Poliovirus 1 = test: Antiviral activity against Human poliovirus type 1 infected in Human HeLa cell assessed as inhibition of translation at 10 ug/ml by luciferase reporter gene assay; assay type: functional, organism-based
How it was run: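 In-cell translation control: HeLa cells electroporated with 20 μg PV1-Luc replicon RNA were placed in medium with 10 μg/ml puromycin at 37°C in 5% CO2. Luciferase in lysates was read by luminometer at hourly time points after transfection. Two experiments were averaged.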

Vero = test: Cytotoxicity against African green monkey Vero cells at 10 uM after 24 hrs by MTS assay; assay type: cell-based; details: chlorocebus sabaeus
SK-N-MC = test: Cytotoxicity against human SK-N-MC cell at 10 uM after 24 hrs by MTS assay; assay type: cell-based

SMILES	Activity (HeLa [1])	Activity (HeLa [2])	Activity (Poliovirus 1)	Activity (Vero)	Activity (SK-N-MC)
Cc1cn([C@H]2CN(P(=O)(OC[C@@H]3CN(P(=O)(OC[C@@H]4CN(P(=O)(OC[C@@H]5CN(P(=O)(OC[C@@H]6CN(P(=O)(OC[C@@H]7CN(P(=O)(OC[C@@H]8CN(P(=O)(OC[C@@H]9CN(P(=O)(OC[C@@H]%10CN(P(=O)(OC[C@@H]%11CN(P(=O)(OC[C@@H]%12CNC[C@H](n%13cnc%14c(N)ncnc%14%13)O%12)N(C)C)C[C@H](n%12cnc%13c(N)ncnc%13%12)O%11)N(C)C)C[C@H](n%11cnc%12c(N)ncnc%12%11)O%10)N(C)C)C[C@H](n%10cc(C)c(=O)[nH]c%10=O)O9)N(C)C)C[C@H](n9cc(C)c(=O)[nH]c9=O)O8)N(C)C)C[C@H](n8cnc9c(N)ncnc98)O7)N(C)C)C[C@H](n7cnc8c(N)ncnc87)O6)N(C)C)C[C@H](n6cnc7c(=O)[nH]c(N)nc76)O5)N(C)C)C[C@H](n5ccc(N)nc5=O)O4)N(C)C)C[C@H](n4ccc(N)nc4=O)O3)N(C)C)C[C@@H](COP(=O)(N(C)C)N3C[C@@H](COP(=O)(N(C)C)N4C[C@@H](COP(=O)(N(C)C)N5C[C@@H](COP(=O)(N(C)C)N6C[C@@H](COP(=O)(N(C)C)N7C[C@@H](COP(=O)(N(C)C)N8C[C@@H](COP(=O)(N(C)C)N9C[C@@H](COP(=O)(N(C)C)N%10C[C@@H](COP(=O)(N(C)C)N%11CCN(C(=O)CCNC(=O)CCCCCNC(=O)[C@H](CCCNC(=N)N)NC(=O)CCCCCNC(=O)[C@H](CCCNC(=N)N)NC(=O)[C@H](CCCNC(=N)N)NC(=O)CCCCCNC(=O)[C@H](CCCNC(=N)N)NC(=O)[C@H](CCCNC(=N)N)NC(=O)CCCCCNC(=O)[C@H](CCCNC(=N)N)NC(=O)[C@H](CCCNC(=N)N)NC(=O)CCCCCNC(=O)[C@@H](N)CCCNC(=N)N)CC%11)O[C@@H](n%11cc(C)c(=O)[nH]c%11=O)C%10)O[C@@H](n%10cc(C)c(=O)[nH]c%10=O)C9)O[C@@H](n9cc(C)c(=O)[nH]c9=O)C8)O[C@@H](n8cc(C)c(=O)[nH]c8=O)C7)O[C@@H](n7cc(C)c(=O)[nH]c7=O)C6)O[C@@H](n6cc(C)c(=O)[nH]c6=O)C5)O[C@@H](n5cc(C)c(=O)[nH]c5=O)C4)O[C@@H](n4ccc(N)nc4=O)C3)O2)c(=O)[nH]c1=O (stereo not given in full)	Toxic	Non-toxic	inactive	Non-toxic	Non-toxic
Cc1cn([C@H]2CN(P(=O)(OC[C@@H]3CN(P(=O)(OC[C@@H]4CN(P(=O)(OC[C@@H]5CN(P(=O)(OC[C@@H]6CN(P(=O)(OC[C@@H]7CN(P(=O)(OC[C@@H]8CN(P(=O)(OC[C@@H]9CN(P(=O)(OC[C@@H]%10CN(P(=O)(OC[C@@H]%11CN(P(=O)(OC[C@@H]%12CN(P(=O)(OC[C@@H]%13CN(P(=O)(OC[C@@H]%14CN(P(=O)(OC[C@@H]%15CN(P(=O)(OC[C@@H]%16CN(P(=O)(OC[C@@H]%17CN(P(=O)(OC[C@@H]%18CN(P(=O)(OC[C@@H]%19CN(P(=O)(OC[C@@H]%20CN(P(=O)(OC[C@@H]%21CN(P(=O)(OC[C@@H]%22CNC[C@H](n%23cnc%24c(N)ncnc%24%23)O%22)N(C)C)C[C@H](n%22cc(C)c(=O)[nH]c%22=O)O%21)N(C)C)C[C@H](n%21ccc(N)nc%21=O)O%20)N(C)C)C[C@H](n%20cnc%21c(N)ncnc%21%20)O%19)N(C)C)C[C@H](n%19cc(C)c(=O)[nH]c%19=O)O%18)N(C)C)C[C@H](n%18cc(C)c(=O)[nH]c%18=O)O%17)N(C)C)C[C@H](n%17cnc%18c(=O)[nH]c(N)nc%18%17)O%16)N(C)C)C[C@H](n%16cnc%17c(=O)[nH]c(N)nc%17%16)O%15)N(C)C)C[C@H](n%15cnc%16c(=O)[nH]c(N)nc%16%15)O%14)N(C)C)C[C@H](n%14cnc%15c(N)ncnc%15%14)O%13)N(C)C)C[C@H](n%13cc(C)c(=O)[nH]c%13=O)O%12)N(C)C)C[C@H](n%12cnc%13c(=O)[nH]c(N)nc%13%12)O%11)N(C)C)C[C@H](n%11cnc%12c(=O)[nH]c(N)nc%12%11)O%10)N(C)C)C[C@H](n%10cnc%11c(N)ncnc%11%10)O9)N(C)C)C[C@H](n9cnc%10c(=O)[nH]c(N)nc%109)O8)N(C)C)C[C@H](n8cc(C)c(=O)[nH]c8=O)O7)N(C)C)C[C@H](n7ccc(N)nc7=O)O6)N(C)C)C[C@H](n6cnc7c(N)ncnc76)O5)N(C)C)C[C@H](n5cnc6c(=O)[nH]c(N)nc65)O4)N(C)C)C[C@H](n4ccc(N)nc4=O)O3)N(C)C)C[C@@H](COP(=O)(N(C)C)N3CCN(C(=O)CCNC(=O)CCCCCNC(=O)[C@H](CCCNC(=N)N)NC(=O)CCCCCNC(=O)[C@H](CCCNC(=N)N)NC(=O)[C@H](CCCNC(=N)N)NC(=O)CCCCCNC(=O)[C@H](CCCNC(=N)N)NC(=O)[C@H](CCCNC(=N)N)NC(=O)CCCCCNC(=O)[C@H](CCCNC(=N)N)NC(=O)[C@H](CCCNC(=N)N)NC(=O)CCCCCNC(=O)[C@@H](N)CCCNC(=N)N)CC3)O2)c(=O)[nH]c1=O (stereo not given in full)	Toxic	Non-toxic	inactive	Non-toxic	Non-toxic
Cc1cn([C@H]2CN(P(=O)(OC[C@@H]3CN(P(=O)(OC[C@@H]4CN(P(=O)(OC[C@@H]5CN(P(=O)(OC[C@@H]6CNC[C@H](n7cnc8c(N)ncnc87)O6)N(C)C)C[C@H](n6cnc7c(N)ncnc76)O5)N(C)C)C[C@H](n5cc(C)c(=O)[nH]c5=O)O4)N(C)C)C[C@H](n4cc(C)c(=O)[nH]c4=O)O3)N(C)C)C[C@@H](COP(=O)(N(C)C)N3C[C@@H](COP(=O)(N(C)C)N4C[C@@H](COP(=O)(N(C)C)N5C[C@@H](COP(=O)(N(C)C)N6C[C@@H](COP(=O)(N(C)C)N7C[C@@H](COP(=O)(N(C)C)N8C[C@@H](COP(=O)(N(C)C)N9C[C@@H](COP(=O)(N(C)C)N%10C[C@@H](COP(=O)(N(C)C)N%11C[C@@H](COP(=O)(N(C)C)N%12C[C@@H](COP(=O)(N(C)C)N%13C[C@@H](COP(=O)(N(C)C)N%14C[C@@H](COP(=O)(N(C)C)N%15C[C@@H](COP(=O)(N(C)C)N%16C[C@@H](COP(=O)(N(C)C)N%17C[C@@H](COP(=O)(N(C)C)N%18C[C@@H](COP(=O)(N(C)C)N%19C[C@@H](COP(=O)(N(C)C)N%20C[C@@H](COP(=O)(N(C)C)N%21C[C@@H](COP(=O)(N(C)C)N%22CCN(C(=O)CCNC(=O)CCCCCNC(=O)[C@H](CCCNC(=N)N)NC(=O)CCCCCNC(=O)[C@H](CCCNC(=N)N)NC(=O)[C@H](CCCNC(=N)N)NC(=O)CCCCCNC(=O)[C@H](CCCNC(=N)N)NC(=O)[C@H](CCCNC(=N)N)NC(=O)CCCCCNC(=O)[C@H](CCCNC(=N)N)NC(=O)[C@H](CCCNC(=N)N)NC(=O)CCCCCNC(=O)[C@@H](N)CCCNC(=N)N)CC%22)O[C@@H](n%22cnc%23c(=O)[nH]c(N)nc%23%22)C%21)O[C@@H](n%21cnc%22c(=O)[nH]c(N)nc%22%21)C%20)O[C@@H](n%20cc(C)c(=O)[nH]c%20=O)C%19)O[C@@H](n%19cnc%20c(N)ncnc%20%19)C%18)O[C@@H](n%18ccc(N)nc%18=O)C%17)O[C@@H](n%17cnc%18c(N)ncnc%18%17)C%16)O[C@@H](n%16cnc%17c(N)ncnc%17%16)C%15)O[C@@H](n%15ccc(N)nc%15=O)C%14)O[C@@H](n%14ccc(N)nc%14=O)C%13)O[C@@H](n%13ccc(N)nc%13=O)C%12)O[C@@H](n%12ccc(N)nc%12=O)C%11)O[C@@H](n%11cc(C)c(=O)[nH]c%11=O)C%10)O[C@@H](n%10cnc%11c(=O)[nH]c(N)nc%11%10)C9)O[C@@H](n9cc(C)c(=O)[nH]c9=O)C8)O[C@@H](n8cnc9c(=O)[nH]c(N)nc98)C7)O[C@@H](n7ccc(N)nc7=O)C6)O[C@@H](n6cc(C)c(=O)[nH]c6=O)C5)O[C@@H](n5cnc6c(=O)[nH]c(N)nc65)C4)O[C@@H](n4cc(C)c(=O)[nH]c4=O)C3)O2)c(=O)[nH]c1=O (stereo not given in full)	Toxic	Non-toxic	inactive	Non-toxic	Non-toxic
